TbMetRS inhib: Trypanosoma brucei MetRS inhibition; purified T. brucei MetRS, ATP depletion, Kinase-Glo luminescence; inhibition, % at 11.9 µM; 0.4% of 360,000 active; AID 624268;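 active means inhibition above a per-plate cutoff of the control wells' mean inhibition plus 3 SD, cut at about 5.5% in these data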
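Test system – parasite MetRS enzyme · Reagent – substrates ATP, L-methionine and bulk Escherichia coli tRNA · Doses – 11.9 µM compound single dose, 0.9% DMSO · Times – 15 min enzyme-compound preincubation, 2 h reaction, 10 min detection, 25 °C · Signal – Kinase-Glo luminescence, ATP depletion format · Controls – DMSO-only wells as low control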
PLCb3 inh: blocks human PLC-beta3 enzyme activity | 0.18% of 370,000 active | Q01970 | inhibition, % at 12.2 µM | Purified PLC-beta3, fluorogenic substrate, fluorescence; in the data active means inhibition above about 11%
PLCg1 inh: blocks human PLC-gamma1 enzyme activity | inhibition, % at 12.2 µM | purified PLC-gamma1, fluorogenic substrate, fluorescence | P19174 | 0.84% of 370,000 active; in the data active means inhibition above about 9.5%
HGIII-sPLA2 inh: Blocks human group III sPLA2 activity. Q9NZ20. QFRET BODIPY PC-A2 liposome hydrolysis, fluorescence. inhibition, % at 12.2 µM. 0.56% of 370,000 active. AID 743126;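 active means inhibition above mean plus 3 SD of compounds lying within the high and low control bounds, cut at about 19% in these data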
Target sequence (Q9NZ20 whole entry, looked up): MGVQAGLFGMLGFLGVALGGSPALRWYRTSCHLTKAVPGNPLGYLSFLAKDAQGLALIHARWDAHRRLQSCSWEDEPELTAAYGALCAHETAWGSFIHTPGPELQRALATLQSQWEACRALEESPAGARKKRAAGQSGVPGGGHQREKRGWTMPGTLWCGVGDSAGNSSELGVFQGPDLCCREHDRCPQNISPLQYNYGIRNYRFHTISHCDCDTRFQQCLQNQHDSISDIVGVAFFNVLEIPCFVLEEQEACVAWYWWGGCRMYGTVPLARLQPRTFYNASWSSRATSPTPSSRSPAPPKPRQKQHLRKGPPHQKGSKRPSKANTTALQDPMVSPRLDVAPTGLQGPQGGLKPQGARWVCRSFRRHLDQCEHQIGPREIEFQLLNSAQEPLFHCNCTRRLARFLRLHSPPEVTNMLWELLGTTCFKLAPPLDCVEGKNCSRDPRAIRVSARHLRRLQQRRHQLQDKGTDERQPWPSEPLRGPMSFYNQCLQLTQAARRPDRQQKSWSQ
TbMetRS confirm: Trypanosoma brucei MetRS inhibition confirmed | shares compounds with TbMetRS inhib | T. brucei MetRS enzyme, luminescence (ATP depletion) | inhibition, % at 11.9 µM | 93% of 1,400 active | AID 624412; in the data active means inhibition above about 7%
Jurkat tox: counter-screen for T. brucei MetRS inhibitors: Jurkat cell cytotoxicity. shares compounds with TbMetRS inhib. Jurkat cells viability, ATP luminescence. inhibition, % at 8.3 µM. 12% of 1,400 active; in the data active means inhibition above about 15%
Tb MetRS inh FP: orthogonal test for Trypanosoma brucei MetRS inhibitors | shares compounds with TbMetRS inhib | inhibition, % at 11.9 µM | 44% of 1,400 active | purified T. brucei MetRS, fluorescence polarization; in the data active means inhibition above about 17%
Each line names hits and unclear results; the compound was inactive in the other large screens (follow-up assays come after a bar, where shown). Shown are actives, neighbours in structure and some others; about 1.9% of the full set was active somewhere.

O=C(COc1nsnc1N1CCOCC1)Nc1ccc(Cl)cc1	TbMetRS inhib 11 | TbMetRS confirm 23 | Jurkat tox inactive | Tb MetRS inh FP inactive
O=C(Cc1ccc(Nc2nc3ccc(Br)cc3[nH]2)cc1)NCCc1cccs1	TbMetRS inhib 84 | TbMetRS confirm 100 | Jurkat tox inactive | Tb MetRS inh FP 104
O=C(CN1CCSC1=NCc1ccccc1)c1ccc(Cl)cc1	TbMetRS inhib 19 | TbMetRS confirm 43 | Jurkat tox inactive | Tb MetRS inh FP 18
CCCc1ccc(-c2c(C)sc(N)c2C#N)cc1	TbMetRS inhib 27 | TbMetRS confirm 17 | Jurkat tox inactive | Tb MetRS inh FP inactive
O=C(Nc1cc(Cl)ccc1F)c1ccc(-n2cncn2)c([N+](=O)[O-])c1	TbMetRS inhib 22 | TbMetRS confirm 58 | Jurkat tox inactive | Tb MetRS inh FP 21
O=C(NNC(=O)c1ccc(-n2cncn2)c([N+](=O)[O-])c1)c1cccc(Cl)c1	TbMetRS inhib 35 | TbMetRS confirm 59 | Jurkat tox inactive | Tb MetRS inh FP 31
CCCCCCCCN1C(=O)[C@@H](CC(=O)NCC2CCCCC2)C[C@@]2(C(=O)OC)C1=C[C@H](C1CCCC1)O[C@@H]2C	none (no result: TbMetRS inhib)
CNCc1ccccc1Sc1cccc(O)c1	none
CSc1ccc(C=Nn2c(-c3cc(C)[nH]n3)n[nH]c2=S)cc1	none (no result: TbMetRS inhib)
O=C(C(=O)N1CCC(CNS(=O)(=O)c2ccccc2)CC1)c1cc2ccccc2o1	none (no result: TbMetRS inhib)
Cc1cc(C)cc([C@H]2C[C@]34CN(C(=O)OC(C)(C)C)S(=O)(=O)[C@H]3C[C@H]2O4)c1	none (no result: TbMetRS inhib)
CCn1c(C)cc2c(c1=O)C(c1ccc3c(c1)OCO3)C(C#N)=C(N)O2 (stereo not given)	TbMetRS inhib 23 | TbMetRS confirm inactive | Jurkat tox inactive | Tb MetRS inh FP inactive
O=C(O)c1cnccn1	none
Cc1cc2c(c(=O)n1CC1CCCO1)C(c1ccc3c(c1)OCO3)C(C#N)=C(N)O2 (stereo not given)	TbMetRS inhib 60 | TbMetRS confirm 75 | Jurkat tox inactive | Tb MetRS inh FP 49
C=CCC[C@H](Cc1ccc(F)cc1)C(=O)OC[C@@H]1CCCN1C(=O)[C@@H](CC=C)CC(=O)NCCO	none
CCN(CC)C(=O)CC[C@H]1CC[C@]2(CCCN(Cc3cccnc3)C2)O1	none (no result: TbMetRS inhib)
CCOC(=O)C1=C(C(=O)OCC)C2N(Cc3ccc(Br)cc3)c3ccccc3[C@@]23C[C@@H](C(=O)OC)N(S(=O)(=O)c2ccc(OC)cc2)C3=N1 (stereo not given in full)	none (no result: TbMetRS inhib)
O=C1CCC[C@H]2C[C@H](NCc3cccnc3)CC[C@]23CCCN13	none (no result: TbMetRS inhib)
CC(Oc1ccccc1F)C(=O)NNC(=O)c1ccc(-n2cncn2)c([N+](=O)[O-])c1 (stereo not given)	none
O=C(C(=O)N1CCC(CNS(=O)(=O)c2ccc3ccccc3c2)CC1)c1cc2ccccc2o1	none (no result: TbMetRS inhib)
CSc1ccc(CN2CCCC(CO)(Cc3ccccc3)C2)cc1 (stereo not given)	none
O=C(Nc1ccccc1)Nc1ccc(Cl)c(S(=O)(=O)N2CCOCC2)c1	TbMetRS inhib 15 | TbMetRS confirm 19 | Jurkat tox inactive | Tb MetRS inh FP inactive
CCOc1cc(/C=C2\SC(=O)N=C2N)ccc1O	TbMetRS inhib 32 | TbMetRS confirm 44 | Jurkat tox inactive | Tb MetRS inh FP 19
O=C(CSc1nc2ccccc2[nH]1)Nc1nc(-c2ccc(Br)cc2)cs1	TbMetRS inhib 20 | TbMetRS confirm 36 | Jurkat tox inactive | Tb MetRS inh FP 71
O=C(Cn1cnc2ccccc21)Nc1cccc([N+](=O)[O-])c1	TbMetRS inhib 81 | TbMetRS confirm 95 | Jurkat tox inactive | Tb MetRS inh FP 71
Nc1[nH]c(C(=O)c2ccc(Br)cc2)c(-c2ccncc2)c1C(=O)c1ccccc1	none (no result: TbMetRS inhib)
O=C(COC(=O)CCCSc1nc2ccccc2[nH]1)Nc1ccc(Cl)cc1	TbMetRS inhib 13 | TbMetRS confirm 21 | Jurkat tox inactive | Tb MetRS inh FP inactive
COc1cc(/C=C/C(=O)OCC(=O)c2c[nH]c3ccccc23)ccc1OC(F)F	TbMetRS inhib 6.3 | TbMetRS confirm 13 | Jurkat tox inactive | Tb MetRS inh FP 36
CC1(C)Cc2cccc(C(=O)NCc3ccco3)c2O1	none
COc1ccc2c(c1)[C@@]1(OCCC=C[C@H]1C)C(=O)N2Cc1ccc(F)cc1	none (no result: TbMetRS inhib)
COc1ccc(Nc2nnc(SCC(=O)N(CC(C)C)C3CCS(=O)(=O)C3)s2)cc1 (stereo not given)	TbMetRS inhib 11 | TbMetRS confirm 29 | Jurkat tox inactive | Tb MetRS inh FP 18
CC(=O)c1cccc(NC(=O)C2=CC(c3cccs3)=NS(=O)(=O)N2C)c1	none
CN(C)S(=O)(=O)c1cccc(NC(=O)CSc2nc3ccccc3[nH]2)c1	TbMetRS inhib 6.2 | TbMetRS confirm 12 | Jurkat tox inactive | Tb MetRS inh FP inactive
COc1cc(-n2nnnc2SCC(=O)N2CCN(c3ccc(F)cc3)CC2)c(OC)cc1Cl	none
COC(=O)[C@H]1C[C@@]2(n3ccc4ccccc43)c3ccccc3N[C@H]2N1	none (no result: TbMetRS inhib)
O=C(CSc1nc2ccccc2[nH]1)Nc1cccc(S(=O)(=O)N2CCOCC2)c1	TbMetRS inhib 40 | TbMetRS confirm 40 | Jurkat tox inactive | Tb MetRS inh FP 18
O=C(NCc1cc(Cl)cc(Cl)c1)c1ccc2nc(COCCO)[nH]c2c1	TbMetRS inhib 21 | TbMetRS confirm 55 | Jurkat tox inactive | Tb MetRS inh FP 30
O=C(NCC1CC1)c1ccc(Nc2nc3ccc(Br)cc3[nH]2)cc1	TbMetRS inhib 7.3 | TbMetRS confirm 46 | Jurkat tox inactive | Tb MetRS inh FP 20
Cc1noc(C)c1C(C)C1=CCCCC1 (stereo not given)	none (no result: TbMetRS inhib)
CCN(CC)S(=O)(=O)c1cccc(NC(=O)CSc2nc3ccccc3[nH]2)c1	none
Cn1c(CCCOc2ccc(Cl)cc2Cl)nnc1SCC(=O)Nc1ccc(F)c(Cl)c1	none
NS(=O)(=O)c1cccc(NC(=O)CSc2nc3ccc(Cl)cc3[nH]2)c1	TbMetRS inhib 8.1 | TbMetRS confirm 16 | Jurkat tox inactive | Tb MetRS inh FP inactive
O=C(NNC(=O)c1ccc(-n2cncn2)c([N+](=O)[O-])c1)c1ccc(Cl)cc1	TbMetRS inhib 60 | TbMetRS confirm 82 | Jurkat tox inactive | Tb MetRS inh FP 65
CCCC(=O)Nc1sc(C)c(-c2ccc(OC)cc2)c1C#N	none
COC(=O)c1ccc(-c2ccc3c(c2)[C@]2(CCC[C@@H](O)[C@@H]2NC(=O)CCc2ccccc2)C(=O)N3Cc2ccccc2)cc1	none (no result: TbMetRS inhib)
O=C(Nc1ccccc1)Nc1ncc([N+](=O)[O-])s1	TbMetRS inhib 6.4 | TbMetRS confirm 10 | Jurkat tox 63 | Tb MetRS inh FP inactive
O=C(NNC(=O)c1ccccc1Cl)c1ccc(-n2cncn2)c([N+](=O)[O-])c1	TbMetRS inhib 7.8 | TbMetRS confirm 33 | Jurkat tox inactive | Tb MetRS inh FP inactive

High-throughput results from PubChem BioAssay.
